Data taken from ChEMBL document CHEMBL1123393, “5-HT1 and 5-HT2 binding characteristics of 1-(2,5-dimethoxy-4-bromophenyl)-2-aminopropane analogues” (J Med Chem, 1986).

Columns and labels:
[1] = test system: Rattus norvegicus; assay: Number of animals responding to the drug 0.5 (mg/kg) out of 3 animals tested; type: functional
[2] = test system: Rattus norvegicus; assay: Concentration required to produce DOM like response when administered in rats; type: functional
How it was run: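 Six male Sprague-Dawley rats, food-restricted to about 80% of free-feeding weight, trained on two-lever drug discrimination: DOM HCl 1.0 mg/kg ip versus saline, 15 min pre-session. Test drug given ip before a 2.5-min extinction test.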

[3] = test system: Rattus norvegicus; assay: DOM appropriate responses per min when compound administered at 0.5 mg/kg; type: functional
How it was run: (§1)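 DOM (1.0 mg/kg ip) versus saline two-lever discrimination in food-restricted male Sprague-Dawley rats. Test doses given ip with a 15-min presession interval. Response rate (responses/min) measured during a 2.5-min extinction test session.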

[4] = test system: Rattus norvegicus; assay: DOM appropriate responding in percent when compound administered at 0.2 mg/kg; type: functional
How it was run: (§2)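 Rats trained to discriminate DOM (1.0 mg/kg ip, 15-min presession interval) from saline on two levers. Test doses given ip. Percent of responses on the DOM-appropriate lever recorded during a 2.5-min extinction session.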

[5] = test system: Rattus norvegicus; assay: DOM appropriate responses per min when compound administered at 0.2 mg/kg; type: functional; how it was run: as §1
[6] = target: Serotonin 1 (5-HT1) receptor (Rattus norvegicus, UniProt P28564+P30940+P19327+P28565); assay: Binding affinity for 5-hydroxytryptamine 1 receptor of rat prefrontal cortex; type: tissue-based
How it was run: (§3)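 Rat prefrontal cortex (female Sprague-Dawley, ca. 200 g) homogenate, 4 mg wet weight tissue per tube, in 50 mM Tris, 5 mM MgCl2, 0.5 mM EDTA (pH 7.4 at 37 °C). Radioligand 2 nM [3H]-5-HT for 5-HT1 or 0.4 nM [3H]ketanserin for 5-HT2. Nonspecific binding with 1 μM 5-HT or 1 μM cinanserin. Filtration, scintillation counting. IC50 from a 23-point curve in triplicate by nonlinear fit; Ki by Cheng-Prusoff.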

[7] = test system: Rattus norvegicus; assay: Number of animals responding to the drug 0.2 (mg/kg) out of 3 animals tested; type: functional
[8] = test system: Rattus norvegicus; assay: DOM appropriate responding in percent when compound administered at 0.5 mg/kg; type: functional; how it was run: as §2
[9] = test system: Rattus norvegicus; assay: DOM appropriate responding in percent when compound administered at 0.1 mg/kg; type: functional; how it was run: as §2
[10] = test system: Rattus norvegicus; assay: DOM appropriate responses per min when compound administered at 0.1 mg/kg; type: functional; how it was run: as §1
[11] = test system: Rattus norvegicus; assay: Number of animals responding to the drug 0.1 (mg/kg) out of 4 animals tested; type: functional
[12] = target: Serotonin 2 (5-HT2) receptor (Rattus norvegicus, UniProt P30994+P08909+P14842); assay: Displacement of [3H]ketanserin from rat prefrontal cortex 5-hydroxytryptamine 2 receptor; type: tissue-based; how it was run: as §3
[13] = test system: Rattus norvegicus; assay: DOM appropriate responding in percent when compound administered at 1.2 mg/kg; type: functional; how it was run: as §2
[14] = test system: Rattus norvegicus; assay: DOM appropriate responses per min when compound administered at 1.2 mg/kg; type: functional; how it was run: as §1
[15] = test system: Rattus norvegicus; assay: DOM appropriate responding in percent when compound administered at 1.8 mg/kg; type: functional; how it was run: as §2
[16] = test system: Rattus norvegicus; assay: DOM appropriate responses per min when compound administered at 1.8 mg/kg; type: functional; how it was run: as §1
[17] = test system: Rattus norvegicus; assay: Number of animals responding to the drug 1.2 (mg/kg) out of 3 animals tested; type: functional
[18] = test system: Rattus norvegicus; assay: Number of animals responding to the drug 1.8 (mg/kg) out of 3 animals tested; type: functional
[19] = test system: Rattus norvegicus; assay: DOM appropriate responding in percent when compound administered at 7 mg/kg; type: functional; how it was run: as §2
[20] = test system: Rattus norvegicus; assay: DOM appropriate responding in percent when compound administered at 4 mg/kg; type: functional; how it was run: as §2
[21] = test system: Rattus norvegicus; assay: DOM appropriate responses per min when compound administered at 4 mg/kg; type: functional; how it was run: as §1
[22] = test system: Rattus norvegicus; assay: Number of animals responding to the drug 7 (mg/kg) out of 5 animals tested; type: functional
[23] = test system: Rattus norvegicus; assay: DOM appropriate responding in percent when compound administered at 6 mg/kg; type: functional; how it was run: as §2
[24] = test system: Rattus norvegicus; assay: Number of animals responding to the drug 6 (mg/kg) out of 5 animals tested; type: functional
[25] = test system: Rattus norvegicus; assay: DOM appropriate responses per min when compound administered at 5 mg/kg; type: functional; how it was run: as §1
[26] = test system: Rattus norvegicus; assay: Number of animals responding to the drug 5 (mg/kg) out of 6 animals tested; type: functional
[27] = test system: Rattus norvegicus; assay: DOM appropriate responses per min when compound administered at 7 mg/kg; type: functional; how it was run: as §1
[28] = test system: Rattus norvegicus; assay: DOM appropriate responses per min when compound administered at 6 mg/kg; type: functional; how it was run: as §1
[29] = test system: Rattus norvegicus; assay: DOM appropriate responding in percent when compound administered at 5 mg/kg; type: functional; how it was run: as §2
[30] = test system: Rattus norvegicus; assay: DOM appropriate responding in percent when compound administered at 8 mg/kg; type: functional; how it was run: as §2
[31] = test system: Rattus norvegicus; assay: DOM appropriate responses per min when compound administered at 8 mg/kg; type: functional; how it was run: as §1
[32] = test system: Rattus norvegicus; assay: Number of animals responding to the drug 8 (mg/kg) out of 3 animals tested; type: functional
[33] = test system: Rattus norvegicus; assay: Number of animals responding to the drug (mg/kg) out of 4 animals tested; type: functional
[34] = test system: Rattus norvegicus; assay: Number of animals responding to the drug 13 (mg/kg) out of 3 animals tested; type: functional
[35] = test system: Rattus norvegicus; assay: Number of animals responding to the drug 2 (mg/kg) out of 4 animals tested; type: functional
[36] = test system: Rattus norvegicus; assay: DOM appropriate responding in percent when compound administered at 12 mg/kg; type: functional; how it was run: as §2
[37] = test system: Rattus norvegicus; assay: Number of animals responding to the drug 10 (mg/kg) out of 3 animals tested; type: functional
[38] = test system: Rattus norvegicus; assay: Number of animals responding to the drug 5 (mg/kg) out of 4 animals tested; type: functional
[39] = test system: Rattus norvegicus; assay: DOM appropriate responses per min when compound administered at 10 mg/kg; type: functional; how it was run: as §1
[40] = test system: Rattus norvegicus; assay: Number of animals responding to the drug 12 (mg/kg) out of 3 animals tested; type: functional
[41] = test system: Rattus norvegicus; assay: DOM appropriate responses per min when compound administered at 12 mg/kg; type: functional; how it was run: as §1
[42] = test system: Rattus norvegicus; assay: DOM appropriate responding in percent when compound administered at 2 mg/kg; type: functional; how it was run: as §2
[43] = test system: Rattus norvegicus; assay: DOM appropriate responses per min when compound administered at 2 mg/kg; type: functional; how it was run: as §1
[44] = test system: Rattus norvegicus; assay: Number of animals responding to the drug 13 (mg/kg) out of 3 animals tested (second group of 3 animals); 1/3; type: functional
[45] = test system: Rattus norvegicus; assay: Number of animals responding to the drug 11 (mg/kg) out of 3 animals tested; type: functional
[46] = test system: Rattus norvegicus; assay: DOM appropriate responses per min when compound administered at 11 mg/kg; type: functional; how it was run: as §1
[47] = test system: Rattus norvegicus; assay: DOM appropriate responding in percent when compound administered at 10 mg/kg; type: functional; how it was run: as §2
[48] = test system: Rattus norvegicus; assay: DOM appropriate responding in percent when compound administered at 11 mg/kg; type: functional; how it was run: as §2

`COc1cc(CC(C)N)c(O)cc1Br` (stereo not given) gave an Activity [1] of 3, an ED50 [2] of 0.18 mg/kg and a Response [3] of 11.9 min. The Activity [4] was 55%, the Response [5] was 12.1 min and the Ki [6] was 1710 nM. For the same molecule, the Activity [7] was 3, the Activity [8] was 96% and the Activity [9] was 19%. The Response [10] was 15.4 min, the Activity [11] was 4 and the Ki [12] was 0.21 µM.
With `CC(N)Cc1ccc(Br)cc1` (stereo not given) the Ki [6] was 2830 nM and the Ki [12] was 4.65 µM.
Work on `COc1cc(CC(C)N)c(OC)cc1Br` (racemic) [BROLAMFETAMINE] yielded an ED50 [2] of 0.2 mg/kg and a Ki [6] of 3340 nM.
For `COc1ccc(OC)c(CC(C)N)c1` (racemic), the Ki [6] was 1020 nM.
Work on `COc1ccccc1CC(C)N` (racemic) yielded a Ki [6] of 3500 nM.
`CCCNC(C)Cc1cc(OC)ccc1OC` (stereo not given) showed a Ki [6] of 4100 nM and a Ki [12] of 25.6 µM.
`COc1cc(CC(C)N)c(OC)cc1I` (stereo not given) gave an Activity [1] of 3, an ED50 [2] of 0.99 mg/kg and a Response [3] of 12.2 min. For the same molecule, the Activity [13] was 43%, the Response [14] was 16.9 min and the Activity [15] was 93%. The Ki [6] was 920 nM, the Activity [8] was 14% and the Response [16] was 7.8 min. For the same molecule, the Activity [17] was 3, the Activity [18] was 3 and the Ki [12] was 0.035 µM.
`CCCNC(C)Cc1cc(OC)c(Br)cc1OC` (stereo not given) showed an ED50 [2] of 4.76 mg/kg, an Activity [19] of 88% and an Activity [20] of 24%. For the same molecule, the Response [21] was 10.2 min, the Activity [22] was 3 and the Activity [23] was 79%. For the same molecule, the Activity [24] was 4, the Response [25] was 6.3 min and the Activity [26] was 6. The Response [27] was 5.2 min, the Response [28] was 10.2 min and the Ki [6] was 1320 nM. It also gave an Activity [29] of 63%, an Activity [30] of 92% and a Response [31] of 5.9 min. For the same molecule, the Activity [32] was 3, the Ki [12] was 1.93 µM and the Activity [33] was 4.
`COc1cc(Br)ccc1CC(C)N` (stereo not given) showed an Activity [34] of 1, an Activity [35] of 4 and an Activity [36] of 65%. For the same molecule, the Activity [37] was 3, the Activity [38] was 3 and the Response [39] was 4.5 min. For the same molecule, the Activity [40] was 2, the Response [41] was 2.8 min and the Response [25] was 14.9 min. For the same molecule, the Activity [42] was 14%, the Response [43] was 16.3 min and the Activity [44] was 1. It also gave a Ki [6] of 2900 nM, an Activity [45] of 3 and a Response [46] of 3.3 min. It also gave an Activity [29] of 15%, an Activity [47] of 8% and a Ki [12] of 4.87 µM. It also gave an Activity [48] of 17%.
`COc1cc(C[C@@H](C)N)c(OC)cc1I` showed a Ki [6] of 2290 nM and a Ki [12] of 0.0099 µM.
With `COc1cccc(CC(C)N)c1` (racemic) the Ki [6] was 2660 nM and the Ki [12] was 7.85 µM.
With `COc1cc(CC(C)N)ccc1Br` (stereo not given) the Ki [6] was greater than 25000 nM and the Ki [12] was greater than 25 µM.
